# Screening results (PubChem)
# BB579 growth dn: growth inhibitors of yeast BB579 in restrictive medium, primary screen, yeast lifespan-shortening project, S. cerevisiae | OD615, 48 h | actives 0.51% (n = 140,000) | inhibition, % at 10 µM | AID 804, 2007;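 active = inhibition above a set limit, 3 SD over the mean compound inhibition, cut at about 44% in these data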
#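 Test system: Saccharomyces cerevisiae DeaD strain BB579, replicative lifespan model yeast | Buffer or medium: Restrictive CSMM-D medium | Doses: One dose, 10 µM compound with 0.25% DMSO | Incubation: 48 h exposure, 30 °C | Detection: Culture absorbance at 615 nm | Control set: Amphotericin B at 10 µg/mL as positive control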
# Insulin prom inh: inhibitors of insulin promoter-driven GFP, primary screen, imaging, TRM-6 cells, eGFP reporter, cell count | reporter expression induced with tamoxifen | inhibition, % at 2 µM | actives 0.9% (n = 130,000) | AID 1273, 2008;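 active = inhibition above the mean plus 3 SD, with well images judged a real hit on visual review, cut at about 60% in these data, passing the limit was not always enough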
# Ins promoter up: insulin promoter activators in MIN6 cells, imaging, high-content screening, mouse beta cells; z-score at 5 µM; actives 0.3% (n = 190,000); MIN6 insulin promoter-GFP reporter; stronger effect = higher value; AID 1625, 2009;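 active = z-score above 3 at 5 µM with at least 500 cells counted in the well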
# RAM network inh: inhibitors of the yeast RAM network, primary screen, dse1pr::URA3 reporter, 5-FOA selection. actives 1.8% (n = 190,000). S. cerevisiae dse1pr::URA3 reporter, 5-FOA growth OD615, 2 d; analog-sensitive cbk1-as2 kinase mutant strain. AID 868, 2007. inhibition, % at 50 µM;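 active = inhibition above a set limit, 3 SD over mean compound inhibition, cut at about 8.4% in these data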;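 also: 0% = DMSO-only wells with no growth and 100% = 10 µM 1-NA-PP1 full growth; inhibition rescues growth on 5-FOA so higher OD means more RAM inhibition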
# Yeast life ext: compounds extending yeast replicative lifespan, primary screen, S. cerevisiae, OD615; S. cerevisiae growth with nicotinamide; deaD strain in restrictive glucose medium; actives 0.68% (n = 130,000); AID 775, 2007; inhibition of the nicotinamide effect, % at 10 µM;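 active = inhibition above a set limit, placed 3 SD over the median of all compounds, cut at about 26% in these data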;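 also: 0% = nicotinamide-treated wells and 100% = cells grown without nicotinamide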
#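 assay system = DeaD-strain S. cerevisiae | measured by = absorbance at 615 nm | probe or stimulus = nicotinamide 1.5 mM | buffer or medium = CSMM-D glucose medium, restrictive | times = 48 h at 30 °C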
# An asterisk follows results filed as active; . = not tested or not shown. Rows were chosen to be rich in hits. Some 3% of all compounds tested hit in one or more screens of this group.
SMILES,BB579 growth dn,Insulin prom inh,Ins promoter up,RAM network inh,Yeast life ext
CCOc1ccccc1OCCCNCc1ccco1,-1,0,-0.47,3,3
Cc1cc(/C=N/NC(N)=S)c(O)c(/C=N/NC(N)=S)c1,.,.,0.63,.,.
Cc1ccccc1-c1nnc(SCc2ccc(F)cc2)o1,-73,49,0.36,7,-20
CCN(CC)c1ccc(C(=O)OCC(=O)Nc2sccc2C#N)cc1,-23,.,-0.74,5,-3
Cc1c(C(=O)NCc2cccnc2)oc2c1C(=O)CC(C)(C)C2,-47,79*,0,1,-7
O=C(O/N=C/C1=C(Cl)c2ccccc2CC1)c1ccc(F)cc1,-14,32,-0.52,9.5*,8
O=C(Nc1ccc(N2CCCCC2)cc1)c1cc([N+](=O)[O-])cc([N+](=O)[O-])c1,.,20,-0.65,3,.
Cn1cnnc1SCC(=O)Nc1ccc(OCc2ccccc2)cc1,.,0,-0.42,1,.
Cc1ccc(C(=O)/C=C\C(=O)c2ccc(C)cc2)cc1,4,29,0.45,3,65*
CCn1c(SCC(N)=O)nc2cc(S(=O)(=O)N3CCOCC3)ccc21,.,7,1.5,0,.
COc1ccc(C(=O)NCc2ccc3c(c2)OCO3)cc1S(=O)(=O)N(C)Cc1ccccc1,-35,.,-1.6,9.6*,3
CC(O)C(C(=O)OCc1ccc([N+](=O)[O-])cc1)N1C(=O)c2ccccc2C1=O (stereo not given),-16,62*,-0.25,0,13
CC(C(O)C12CC3CC(CC(C3)C1)C2)N1CCCCC1 (stereo not given),.,39,-0.37,0,.
CCOc1nc(C)cc(C)c1S(=O)(=O)c1ccc(Cl)cc1,.,.,-0.03,8.7*,.
Cc1ccc2[nH]c3c(c2c1)CCc1cn[nH]c1-3,92*,0,-0.7,-1,-19
CO/N=C/C(=N\Nc1ccc(OC)cc1)C(=O)c1ccc(F)cc1,.,29,0.69,9.2*,.
CC1=CC2CC1C1C(=O)N(c3ccc(S(=O)(=O)Nc4nc(C)cc(C)n4)cc3)C(=O)C21 (stereo not given),-7,44,0.36,9.8*,3
Cc1[nH]nc2nc3c(c(OC(=O)c4ccccc4)c12)c(=O)n(C)c(=O)n3C,23,.,0.3,-1,52*
COc1ccc(CCn2c(-c3ccc(C(C)(C)C)cc3)n[nH]c2=S)cc1OC,.,32,1,8.7*,.
Cc1[nH][nH]c(=O)c1N=Nc1ccccc1C#N,.,36,0.04,1,.
CCOC(=O)N1N=C(c2ccc(OC)cc2)CC1(O)C(F)(F)F (stereo not given),.,.,-0.39,-1,.
CN1CCN(CCc2cn3ncc(C#N)c3nc2-c2ccc(F)cc2)CC1,.,.,-0.15,11*,.
Cc1cc(C(=O)Nc2nnc(-c3ccccc3)s2)no1,-39,.,0.29,3,27*
CC(=C\c1ccco1)/C=C(\C#N)C(=O)NCCc1c[nH]c2ccccc12,-34,.,0.97,5,2
CC(=C1C(=O)c2ccccc2C1=O)N1CCN(C/C=C/c2ccccc2)CC1,-2,8,1.8,-1,57*
SMILES,BB579 growth dn,Insulin prom inh,Ins promoter up,RAM network inh,Yeast life ext
CN(C)S(=O)(=O)c1cc(NC(=O)COC(=O)CCSc2ccc(Cl)cc2)ccc1Cl,-18,8,0.02,6,1
CN(C)c1cccc(C(=O)OCC(=O)Nc2ccccc2-c2ccccc2)c1,-50,.,0.5,2,-2
CCOC12NC(=O)CC(=O)N1C(c1ccccc1)=CS2 (stereo not given),-23,-26,-0.51,9.9*,-10
NC(=O)NC(=O)COC(=O)c1ccc(Cl)c(S(=O)(=O)N(Cc2ccccc2)c2ccc(Cl)cc2)c1,-44,23,-0.06,10*,-1
CC(SCC(=O)NC12CC3CC(CC(C3)C1)C2)C(=O)O (stereo not given),-34,7,0.03,2,5
Brc1ccc(-c2cnco2)cc1,.,.,0.73,-1,.
Nc1cc2c(cc1C(=O)c1cccc(Br)c1)OCCO2,.,.,-0.28,0,.
O=c1cc(CSc2nnc(COc3cccc4ccccc34)o2)c2ccccc2[nH]1,.,.,0.98,.,.
COc1ccc(CCNC(=O)Cc2ccc(OCc3ccccc3)c(OC)c2[N+](=O)[O-])cc1OCc1ccccc1,-61,-57,-0.78,9.1*,-5
C(=Nc1ccc(Nc2ccccc2)cc1)c1ccc2ccccc2c1,-17,64*,0.57,2,4
COc1ccc(-n2ccnc2SCC(=O)NC2CCCC2)c(OC)c1,.,.,-0.04,1,.
O=C(Nc1cccc([N+](=O)[O-])c1)c1ccccc1,.,.,0.96,.,.
O=C(Nc1cccc(C(F)(F)F)c1)C(Sc1cccc[n+]1[O-])c1ccccc1 (stereo not given),59*,.,0,0,3
CCOC(=O)c1c(/N=C/c2cc(OC)cc([N+](=O)[O-])c2O)sc(C)c1C,24,48,0.8,9.5*,-6
C/C=C/Cn1c(N2CCCCCC2)nc2c1c(=O)[nH]c(=O)n2C,6,.,-0.08,0,137*
O=C(N/N=C/c1coc2ccccc2c1=O)c1cn(-c2ccccc2)nc1-c1ccccc1,-45,.,-0.25,3,28*
Cc1cc[n+](CC(=O)c2cc3ccccc3oc2=O)cc1,-2,-56,0.14,0,29*
CCn1c2ccccc2c2cc(NC(=O)COc3ccccc3OC)ccc21,-9,-3,-0.26,9.6*,-6
CCc1cc2ccccc2nc1Cl,.,.,1,3,.
Cn1c(N)c(S(=O)(=O)c2ccc(Br)cc2)c2nc3ccccc3nc21,-33,.,-0.27,9.7*,-25
COc1ccc(NC(=O)c2cc3c(Cl)nc4ccccc4c3s2)cc1OC,-36,.,.,5,-3
CCOC(=O)CNC(=S)N(Cc1ccccc1)Cc1ccccc1F,.,20,-0.07,7,.
Cc1ccc(NC(=O)CC(O)(C(F)(F)F)C(F)(F)F)cc1,-3,77*,-0.26,1,7
COc1ccccc1NC(C#N)c1ccccc1OCc1ccccc1 (stereo not given),-29,14,-0.15,0,30*
COc1ccc2cc3cc(C(=O)NCc4ccccn4)oc3nc2c1,-30,-22,3.3*,2,-19
COc1ccc(CN2C(=O)/C(=C/c3ccncc3)SC2=S)cc1,-33,-9,0.54,-2,48*
CCOC(=O)C(=NCCCN(C)C)NNc1cc(C(F)(F)F)ccc1Cl,.,-71,0.63,0,.
FCCCOc1ccc(-c2nccc(-c3ccc(Cl)cc3)n2)cc1,-47,-13,1.2,8.8*,-3
